Source: ChEMBL document CHEMBL1122803, “Folate antagonists. 22. Antimalarial and antibacterial effects of 2,4-diamino-6-quinazolinesulfonamides” (1984)
Values after ≈ are worked out from the molar mass of the structure shown.

Columns and labels:
Assay type in all cases: functional
Staphylococcus aureus [1] = assay: In vitro antibacterial activity against […] S 18713.
Outline: (§1)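 Antibacterial testing in vitro by gradient-plate test. Read-out was the minimum inhibitory concentration, with values exceeding 25 reported as >25.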

Enterococcus faecalis = assay: In vitro antibacterial activity against Streptococcus faecalis MGH-2.; outline: as §1
Escherichia coli [2] = assay: Compound was tested in vitro against Escherichia coli Vogel. by gradient-plate test.; outline: as §1
[3] = tested on: Mycobacterium tuberculosis; assay: In vitro antibacterial activity against Mycobacterium tuberculosis H37Rv.
Outline: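 Mycobacterium tuberculosis tested in vitro by gradient-plate test; minimum inhibitory concentration reported.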

Plasmodium berghei [4] = assay: Antimalarial activity as change in MST for drug-sensitive Plasmodium berghei infected mice (Mus musculus) at 640 mg/kg subcutaneous dose over 72 hr
Shigella sonnei = assay: In vitro antibacterial activity against Shigella sonnei C-10.; outline: as §1
Pseudomonas aeruginosa [5] = assay: In vitro against Pseudomonas aeruginosa 28. by gradient-plate test; outline: as §1
Staphylococcus aureus [6] = assay: In vitro antibacterial activity against […] U.C-76.; outline: as §1
Plasmodium berghei [7] = assay: Antimalarial activity as change in MST for drug-sensitive Plasmodium berghei infected mice (Mus musculus) at 40 mg/kg subcutaneous dose over 72hr
Plasmodium berghei [8] = assay: Antimalarial activity as change in MST against drug-sensitive Plasmodium berghei infected mice (Mus musculus) at 160 mg/kg subcutaneous dose after 72h
Escherichia coli [9] = assay: Tested in vitro against Escherichia coli Vogel. by gradient-plate test; outline: as §1
Plasmodium berghei [10] = assay: Antimalarial activity as change in MST for drug-sensitive Plasmodium berghei infected mice (Mus musculus) at 80 mg/kg subcutaneous dose over 72 hr
Plasmodium berghei [11] = assay: Antimalarial activity as change in MST for drug-sensitive Plasmodium berghei infected mice (Mus musculus) at 40 mg/kg subcutaneous dose over 72 hr
Plasmodium berghei [12] = assay: Antimalarial activity as change in MST against drug-sensitive Plasmodium berghei infected mice (Mus musculus) at 20 mg/kg subcutaneous dose after 72h
Plasmodium berghei [13] = assay: Antimalarial activity as change in MST against drug-sensitive Plasmodium berghei infected mice (Mus musculus) at 320 mg/kg subcutaneous dose after 72 hr
Plasmodium berghei [14] = assay: Antimalarial activity as change in MST for drug-sensitive Plasmodium berghei infected mice (Mus musculus) at 80mg/kg subcutaneous dose over 72h
Plasmodium berghei [15] = assay: Antimalarial activity as change in MST for drug-sensitive Plasmodium berghei infected mice (Mus musculus) after 72 hrs at 320 mg/kg subcutaneous dose
Plasmodium berghei [16] = assay: Antimalarial activity as change in MST against drug-sensitive Plasmodium berghei infected mice (Mus musculus) at 160 mg/kg subcutaneous dose after 72 hr
Plasmodium berghei [17] = assay: Antimalarial activity as toxic deaths 2-5 days post infection for drug-sensitive Plasmodium berghei infected mice (Mus musculus) at 640 mg/kg subcutaneous dose over 72 hr
Outline: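 P. berghei (drug-sensitive) infected mice dosed once subcutaneously 72 h postinfection, compound in sesame or peanut oil. Read-out is the count of deaths on days 2–5 after infection, attributed to drug toxicity. Five animals per dose level, or 10 where indicated.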

Plasmodium berghei [18] = assay: Antimalarial activity as survivor numbers at day 60 for drug-sensitive Plasmodium berghei infected mice (Mus musculus) at 640 mg/kg subcutaneous dose over 72 hr
Outline: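 Mice infected with drug-sensitive P. berghei got one subcutaneous dose in sesame or peanut oil 72 h postinfection. Read-out is the number of mice alive at 60 days postinfection, termed "cured", without subinoculation to confirm parasitological cure. Groups of five per dose, or 10 where indicated.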

Pseudomonas aeruginosa [19] = assay: Compound was tested in vitro against Pseudomonas aeruginosa 28. by gradient-plate test.; outline: as §1

| SMILES | MIC (Staphylococcus aureus [1]) [µg/mL] | MIC (Enterococcus faecalis) [µg/mL] | MIC [3] [µg/mL] | Delta MST (Plasmodium berghei [4]) [days] | MIC (Shigella sonnei) [µg/mL] | MIC (Pseudomonas aeruginosa [5]) [µg/mL] | MIC (Staphylococcus aureus [6]) [µg/mL] | Delta MST (Plasmodium berghei [7]) [days] | Delta MST (Plasmodium berghei [8]) [days] | MIC (Escherichia coli [9]) [µg/mL] | Delta MST (Plasmodium berghei [11]) [days] | Delta MST (Plasmodium berghei [12]) [days] | Delta MST (Plasmodium berghei [13]) [days] | Delta MST (Plasmodium berghei [14]) [days] | other results |
| --- | --- | --- | --- | --- | --- | --- | --- | --- | --- | --- | --- | --- | --- | --- | --- |
| CCN(CC)CCN(C)S(=O)(=O)c1ccc2nc(N)nc(N)c2c1 | > 25 | 20 (≈ 56.7 µM) | > 25 | 0.3 | > 25 | > 25 | > 25 | 0.1 | 0.3 |  |  |  |  |  | MIC (Escherichia coli [2]): > 25 µg/mL |
| Nc1nc(N)c2cc(S(=O)(=O)Nc3ccc4ccccc4c3)ccc2n1 | > 25 | 5 (≈ 13.7 µM) |  | 5.3 | > 25 | > 25 | > 25 |  | 1.1 | > 25 | 0.3 | 0.3 | 1.5 |  | Delta MST (Plasmodium berghei [10]): 0.5 days |
| CN(Cc1ccc(Cl)c(Cl)c1)S(=O)(=O)c1ccc2nc(N)nc(N)c2c1 | > 25 | > 25 | > 25 | 9.5 | > 25 | > 25 | > 25 |  | 0.5 | > 25 | 0.3 | 0.3 | 4.1 | 0.5 |  |
| Nc1nc(N)c2cc(S(=O)(=O)N3CCSCC3)ccc2n1 | < 0.25 | < 0.25 | > 25 | 12.6 | 2 (≈ 6.15 µM) | > 25 | < 0.25 | 2.5 | 8.3 | 2 (≈ 6.15 µM) |  | 1.7 |  | 3.5 | Delta MST (Plasmodium berghei [15]): 9.6 days |
| CCN(CC)S(=O)(=O)c1ccc2nc(N)nc(N)c2c1Cl | > 25 | < 0.25 | > 25 |  | > 25 | > 25 | 10 (≈ 30.3 µM) | 2.3 |  | > 25 |  |  | 18.9 | 4.3 | Delta MST (Plasmodium berghei [16]): 14.9 days; toxic deaths (Plasmodium berghei [17]): 5 |
| CN(c1ccccc1)S(=O)(=O)c1ccc2nc(N)nc(N)c2c1 | > 25 | > 25 | > 25 | 13.9 | > 25 | > 25 | > 25 |  | 8.3 | > 25 | 0.5 | 0.5 | 11.5 | 3.1 |  |
| Nc1nc(N)c2cc(S(=O)(=O)N3CCC(N4CCCCC4)CC3)ccc2n1 | > 25 | > 25 | > 25 | 3.9 | > 25 | > 25 | > 25 | 0.3 | 0.7 | > 25 |  |  | 2.1 | 0.5 |  |
| Nc1nc(N)c2cc(S(=O)(=O)N(CCO)CCO)ccc2n1 |  |  |  | 8.1 |  |  |  |  | 1.3 |  | 0.3 | 0.3 | 4.1 | 0.5 |  |
| CCCN(CCC)S(=O)(=O)c1ccc2nc(N)nc(N)c2c1 |  |  |  | 1.3 |  |  |  | 0.3 |  |  |  |  |  |  | Delta MST (Plasmodium berghei [16]): 0.4 days |
| Nc1nc(N)c2cc(S(=O)(=O)N3CCCCC3)ccc2n1 | < 0.25 | < 0.25 | 10 (≈ 32.5 µM) |  | 0.5 (≈ 1.63 µM) | > 25 | < 0.25 |  | 10.2 |  | 4.4 | 1.1 | 12.9 | 4.7 | MIC (Escherichia coli [2]): < 0.25 µg/mL; survivors at day 60 (Plasmodium berghei [18]): 5 |
| Cc1c(S(=O)(=O)N(C)C)ccc2nc(N)nc(N)c12 | 2.5 (≈ 8.89 µM) | < 0.25 | > 25 |  | 1.5 (≈ 5.33 µM) | > 25 | 2 (≈ 7.11 µM) |  |  | < 0.25 | 1.1 |  |  |  | toxic deaths (Plasmodium berghei [17]): 5 |
| Nc1nc(N)c2cc(S(=O)(=O)N3CCCCC3Cc3ccccc3)ccc2n1 (stereo unspecified) | > 25 | < 0.25 | > 25 | 0.5 | > 25 | > 25 | 2 (≈ 5.03 µM) | 0.3 | 0.3 | > 25 |  |  |  |  |  |
| CCOC(=O)N1CCN(S(=O)(=O)c2ccc3nc(N)nc(N)c3c2)CC1 | > 25 | 2 (≈ 5.26 µM) | > 25 |  | > 25 | > 25 | 2 (≈ 5.26 µM) | 0.2 | 4.1 | > 25 |  | 0.1 | 4.7 | 0.5 | survivors at day 60 (Plasmodium berghei [18]): 4 |
| CC(C)N(C)S(=O)(=O)c1ccc2nc(N)nc(N)c2c1 |  |  |  |  |  |  |  | 0.7 | 7.3 |  |  | 0.5 | 6.9 |  | Delta MST (Plasmodium berghei [10]): 4 days |
| Nc1nc(N)c2cc(S(=O)(=O)Nc3cccc(Br)c3)ccc2n1 | > 25 | > 25 | > 25 | 4.1 | > 25 | > 25 | > 25 | 0.3 | 0.5 | > 25 |  | 0.3 | 1.7 | 0.5 |  |
| Nc1nc(N)c2cc(S(=O)(=O)Nc3ccc(Cl)cc3)ccc2n1 |  |  |  | 13.9 |  |  |  | 0.7 | 9.3 |  |  | 0.5 | 14.7 | 4.9 |  |
| CN(c1cccc(Cl)c1)S(=O)(=O)c1ccc2nc(N)nc(N)c2c1 | > 25 | > 25 | > 25 | 11.9 | > 25 |  | > 25 | 0.3 | 4.5 | > 25 |  | 0.3 | 6.9 | 0.5 | MIC (Pseudomonas aeruginosa [19]): > 25 µg/mL |
